5 substances from paper PMC2702655 (Archives of biochemistry and biophysics, 2009) can be followed below.

“Also recorded” adds a separate entry of the source.

The test system of test [1] is eNOS. The test is described as follows: eNOS oxygenase activity, L-[3H]citrulline formation. Type of test: biochemical, human. To be noted: 50 nM eNOS, 1 μM calmodulin, 0.5 mM Ca2+, 10 μM L-arginine, 37 °C, 5 min, varied peptide concentrations. The method, boiled down:
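Steady-state reaction in 25 mM Tris pH 7.5, 100 mM NaCl, 0.1 mM EGTA, 0.1 mM EDTA, 100 μM β-NADPH, 100 μM H4B and 1 μCi L-[3H]arginine tracer. Read-out was L-[3H]citrulline formed. Activity was normalized as percent of the rate without peptide. Mean ± standard deviation of triplicate experiments.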

The next test deals with CaM mutant B1234Q. Briefly: Gel mobility-shift assay of peptide binding to CaM mutant B1234Q. Set-up: species or system human. To be noted: CaM:peptide ratio 1:10, 100 μM Ca2+. The method, boiled down:
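Calmodulin mutant with Glu→Gln at all four Ca2+ sites ([…]), expressed in E. coli BL21(DE3) and purified by heat treatment at 70°C, ammonium sulfate fractionation and gel filtration. Test peptide and mutant were incubated at a 1:10 CaM:peptide ratio for 1 h in 20 mM Tris pH 7.5 with 100 μM Ca2+. Samples ran on 18% nondenaturing, non-reducing PAGE with 100 μM free Ca2+ in gel buffers, then Coomassie staining.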

In a further test the test system is CaM. The test is described as follows: Intrinsic tryptophan fluorescence of peptides with CaM. Type of test: binding, human. Particulars: 100 μM Ca2+; 5 μM peptide + 5 μM CaM, 20 mM Tris pH 7.5, excitation 290 nm. The method, boiled down: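 Test peptides carry tryptophan. Each peptide (5 μM) was measured with or without 5 μM E. coli-expressed wild-type CaM in 20 mM Tris pH 7.5 containing 100 μM Ca2+, with 1 mM EGTA in place of Ca2+ as the low-Ca2+ condition. Intrinsic fluorescence was excited at 290 nm and emission scanned from 300 to 450 nm, 2-nm slits. Intensity and emission peak position were compared.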

Test [2] has as its system eNOS. The test is described as follows: Cytochrome c reductase activity of eNOS. Type of test: biochemical, human. Particulars: 10 μM peptide, with CaM. The method, boiled down:
(§1)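 Purified eNOS in Tris-HCl pH 7.5 with NaCl, 10% glycerol, NADPH and enzyme at 37 °C, with or without each peptide, and with or without CaM plus 100 μM CaCl2. Cytochrome c reduction used cytochrome c as electron acceptor. Ferricyanide reduction used the same mixture with ferricyanide in place of cytochrome c.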

The test system of test [3] is eNOS. Briefly: Ferricyanide reduction by eNOS. Type of test: biochemical, human. Particulars: 10 μM peptide, with CaM. The method, boiled down:
as §1

Consider PKFPRVKNWEVGSITYDTLS [Peptide E0], for which the “Effect on eNOS oxygenase activity (L-citrulline formation), in words” value (“Effect on eNOS oxygenase activity” for short) in the test on eNOS [1] is “did not interfere with eNOS catalytic activity”.

Regarding “RRPKRREIPL^1KVLV^5KAV^8LFACML^14M [Peptide M2]”, the “Binding to B1234Q (disappearance of free B1234Q band)” value in the test with CaM mutant B1234Q is on record as “able to bind B1234Q; also recorded: binds B1234Q with the highest affinity”.

Consider “TKQA^1WRNA^5PRC^8IG^10RIQW^14SNL [Peptide M1]”, for which the “Binding to B1234Q (disappearance of free B1234Q band)” value in the test on CaM mutant B1234Q was “able to bind B1234Q”. In the test on CaM, the “Increase in tryptophan fluorescence intensity induced by CaM” value was 2 fold.

As to “VTSRIRTQSF^1SLQERQL^8RGAVPW^14 [Peptide E5]”, in the test on eNOS [1], the “Effect on eNOS oxygenase activity” value is listed as “did not interfere with eNOS catalytic activity”.

Regarding “YNSSPRPEQHKSY^1KIRF^5NSI^8SCSDPL^14 [Peptide E3]”, the “Effect on eNOS oxygenase activity” value with eNOS [1] is given as “weak inhibition on citrulline formation”. In addition, in the test with eNOS [2], the “Inhibition of cytochrome c reduction” value is reported as “no effect on electron transfer within reductase domain”. Further, in the test with eNOS [3], the “Inhibition of ferricyanide reduction” value is on record as “no effect on electron transfer within reductase domain”.
